The source made the active and inactive calls. The rule behind the calls is not given here.
Columns and labels:
Mus musculus [1] = experiment: Narcotic agonistic activity in acetic acid mouse writhing assay after subcutaneous administration of the drug; format: functional; details: sc
Procedure, shortened: (§1)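 Subcutaneous dosing. Salts were given in distilled H2O, and free bases were dissolved with 1 N HCl and then diluted. Each ED50 (agonist) or AD50 (antagonist) came from at least three doses, with at least five animals per dose.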

Rattus norvegicus [2] = experiment: Narcotic antagonist activity in heat stimulus rat tail flick assay after subcutaneous administration; format: functional; details: sc; procedure, shortened: as §1
Mus musculus [3] = experiment: Compound was tested for narcotic agonistic activity in acetic acid mouse writhing assay after subcutaneous administration of the drug at a dose of 18 uM/kg; Inactive; format: functional, organism-based
Rattus norvegicus [4] = experiment: Compound was tested for antinociceptive activity in heat stimulus rat tail flick assay after subcutaneous administration of the drug; format: functional; details: sc; procedure, shortened: as §1
Rattus norvegicus [5] = experiment: Compound was tested for antinociceptive activity in heat stimulus rat tail flick assay after subcutaneous administration of the drug at a dose of 30 umol/Kg; Inactive; format: functional, organism-based
Rattus norvegicus [6] = experiment: Compound was tested for antinociceptive activity in heat stimulus rat tail flick assay after subcutaneous administration of the drug at a dose of 23 umol/Kg; Inactive; format: functional, organism-based
Mus musculus [7] = experiment: Compound was tested for narcotic agonistic activity in acetic acid mouse writhing assay after subcutaneous administration of the drug at a dose of 23 uM/kg; Inactive; format: functional, organism-based
Mus musculus [8] = experiment: Compound was tested for narcotic agonistic activity in acetic acid mouse writhing assay after subcutaneous administration of the drug at a dose of 25 uM/kg; Inactive; format: functional, organism-based

SMILES	ED50 (Mus musculus [1]) [µmol/kg]	ED50 (Rattus norvegicus [2]) [µmol/kg]	also measured
O=C1CC[C@@]2(O)[C@H]3Cc4ccc(O)c5c4[C@@]2(CCN3CC2CC2)[C@H]1O5 [NALTREXONE]	> 28	0.2	–
C[C@H]1CC2C3Cc4ccc(O)c5c4C2(CCN3CC2CCC2)[C@@H](O5)C1=O (some centres not stated)	0.8	33.1	–
COc1ccc2c3c1O[C@H]1[C@@H](O)[C@@H](CC(C)(C)O)CC4C(C2)N(C)CCC341 (some centres not stated)	–	–	ED50 (Mus musculus [3]): inactive; ED50 (Rattus norvegicus [4]): > 18 µmol/kg
COc1ccc2c3c1O[C@H]1[C@@H](O)C=C[C@H]4[C@@H](C2)N(C)CC[C@@]341 [CODEINE]	10.3	–	ED50 (Rattus norvegicus [4]): 75 µmol/kg
O=C1CCC2(O)C3Cc4ccc(O)c5c4C2(CCN3CC2CCC2)[C@H]1O5 (some centres not stated)	9.7	1.1	–
COc1ccc2c3c1O[C@H]1C(=O)CCC4C(C2)N(CC2CC2)CCC341 (some centres not stated)	39.6	7.9	–
CC(C)=CCN1CC[C@]2(C)c3cc(O)ccc3C[C@H]1[C@H]2C [(+)-PENTAZOCINE]	13	36.4	–
O=C1CCC2C3Cc4ccc(O)c5c4C2(CCN3CC2CC2)[C@H]1O5 (some centres not stated)	4.1	0.6	–
C[C@H]1CC2C3Cc4ccc(O)c5c4C2(CCN3CC2CC2)C(O5)C1=O (some centres not stated)	1.1	4.4	–
COc1ccc2c3c1O[C@H]1C(=O)[C@@H](CO)CC4C(C2)N(C)CCC341 (some centres not stated)	9.1	–	ED50 (Rattus norvegicus [5]): inactive
COc1ccc2c(c1O)C13CCN(CC4CC4)C(C2)C1[C@@H](C)[C@H](C)C(=O)C3 (some centres not stated)	> 25	> 25	–
CN1CC[C@]23c4c5ccc(O)c4O[C@H]2C(=O)CC[C@H]3[C@H]1C5 [HYDROMORPHONE]	0.3	–	ED50 (Rattus norvegicus [4]): 1.3 µmol/kg
COc1ccc2c3c1O[C@H]1C(=O)[C@@H](CC(C)(C)C)CC4C(C2)N(C)CCC341 (some centres not stated)	–	–	ED50 (Rattus norvegicus [6]): inactive; ED50 (Mus musculus [7]): inactive
C[C@@H]1C(=O)[C@@H]2Oc3c(O)ccc4c3C23CCN(CC2CCC2)C(C4)C3[C@H]1C (some centres not stated)	15	6.5	–
COc1ccc2c3c1O[C@H]1C(=O)[C@@H](C)CC4C(C2)N(C)CCC341 (some centres not stated)	2.7	–	ED50 (Rattus norvegicus [4]): 4.2 µmol/kg
COc1ccc2c3c1O[C@H]1C(=O)[C@@H](C)[C@H](C)C4C(C2)N(CC2CC2)CCC341 (some centres not stated)	> 25	2.4	–
COc1ccc2c3c1OC1C(=O)[C@@H](C)CC4C(C2)N(CC2CC2)CCC314 (some centres not stated)	–	4.1	ED50 (Mus musculus [8]): inactive
C[C@H]1CC2(O)C3Cc4ccc(O)c5c4C2(CCN3CC2CCC2)[C@@H](O5)C1=O (some centres not stated)	3.5	14.6	–
COc1ccc2c(c1O)C13CCN(CC4CCC4)C(C2)C1[C@@H](C)[C@H](C)C(=O)C3 (some centres not stated)	14	> 22	–
COc1ccc2c3c1O[C@H]1c4oc(C)cc4CC4C(C2)N(C)CCC341 (some centres not stated)	12.3	–	ED50 (Rattus norvegicus [5]): inactive
CN1CC[C@]23c4c5ccc(O)c4O[C@H]2[C@@H](O)C=C[C@H]3[C@H]1C5 [MORPHINE]	–	–	ED50 (Rattus norvegicus [4]): 19 µmol/kg
COc1ccc2c3c1O[C@H]1C(=O)CCC4C(C2)N(CC2CCC2)CCC341 (some centres not stated)	20.3	–	–

— ChEMBL document CHEMBL1121911, “Analgesic narcotic antagonists. 8. 7 alpha-Alkyl-4,5 alpha-epoxymorphinan-6-ones” (1981)
